Assay results taken from ChEMBL document CHEMBL1136744, “Synthesis and activity of substituted 2-phenylquinolin-4-amines, antagonists of immunostimulatory CpG-oligodeoxynucleotides” (J Med Chem, 2003).

Experiment: Ability to reverse action of CpG-ODN on WEHI 231 murine B-cell lymphoma cells
Type: functional, cell-based, Mus musculus
Method in brief: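 WEHI 231 murine B-lymphoma cells at 2 × 10⁵ per mL; anti-surface IgM (10 μg/mL) kills them, and CpG-ODN 1760 (6 µg/mL) reverses this. Compounds were added in triplicate at 3-fold dilutions, with or without anti-IgM. Cells were incubated 16 h at 37 °C, then pulsed with 0.5 μCi ³H-thymidine for 4 h. The concentration halving the CpG-ODN effect was read graphically from log dose-response plots. Quinacrine served as internal control.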

| Log 1/EC50 | Compound |
| --- | --- |
| 7.85 | Cc1cccc(-c2cc(NCCC3CCCN3C)c3ccccc3n2)c1 (stereo unspecified) |
| 8.15 | CN(C)CCNc1cc(-c2ccc(CN3CCN(C)CC3)cc2)nc2ccccc12 |
| 6.92 | CN1CCN(Cc2cccc(-c3cc(NCCCn4ccnc4)c4ccccc4n3)c2)CC1 |
| 5.74 | Cc1ccc(-c2cc(NCCCCCO)c3ccccc3n2)cc1 |
| 9 | CN(C)CCCNc1cc(-c2ccc(N3CCN(C)CC3)cc2)nc2ccccc12 |
| 7.77 | CCN1CCCC1CNc1cc(-c2ccc(F)cc2)nc2ccccc12 (stereo unspecified) |
| 7.3 | Cc1cccc(-c2cc(NCCCN3CCOCC3)c3ccccc3n2)c1 |
| 7.74 | Cc1cccc(-c2cc(NCCN(C)C)c3ccccc3n2)c1 |
| 7.66 | CCN1CCCC1CNc1cc(-c2ccc(C)cc2)nc2ccccc12 (stereo unspecified) |
| 7.73 | CN1CCN(CCNc2cc(-c3ccc(F)cc3)nc3ccccc23)CC1 |
| 7.17 | Fc1ccc(-c2cc(NCCCN3CCOCC3)c3ccccc3n2)cc1 |
| 7.68 | Fc1ccc(-c2cc(NCCCCN3CCCC3)c3ccccc3n2)cc1 |
| 7.62 | Fc1ccc(-c2cc(NCCN3CCCC3)c3ccccc3n2)cc1 |
| 8.66 | CN1CCN(c2ccc(-c3cc(NCCCN4CCOCC4)c4ccccc4n3)cc2)CC1 |
| 7.81 | NCCCCCNc1cc(-c2ccc(F)cc2)nc2ccccc12 |
| 8.17 | CN1CCN(CCCNc2cc(-c3ccc(CN4CCN(C)CC4)cc3)nc3ccccc23)CC1 |
| 7.91 | Cc1ccc(-c2cc(NCCN(C)C)c3ccccc3n2)cc1 |
| 7.88 | CN1CCCC1CCNc1cc(-c2ccc(F)cc2)nc2ccccc12 (stereo unspecified) |
| 8.7 | CN1CCN(c2ccc(-c3cc(NCCC4CCCN4C)c4ccccc4n3)cc2)CC1 (stereo unspecified) |
| 7.56 | Cc1cccc(-c2cc(NCCCN3CCN(C)CC3)c3ccccc3n2)c1 |
| 8.27 | CN(C)CCNc1cc(-c2ccc(N3CCCCC3)cc2)nc2ccccc12 |
| 7.8 | CN(C)CCCNc1cc(-c2ccc(N3CCCCC3)cc2)nc2ccccc12 |
| 5.51 | Cc1cccc(-c2cc(OCCN(C)C)c3ccccc3n2)c1 |
| 7.88 | Cc1ccc(-c2cc(Nc3ccc(O)c(CN4CCN(C)CC4)c3)c3ccccc3n2)cc1 |
| 8.82 | CN1CCN(CCNc2cc(-c3ccc(N4CCN(C)CC4)cc3)nc3ccccc23)CC1 |
| 5.88 | Cc1ccc(-c2cc(OCCN(C)C)c3ccccc3n2)cc1 |

| Log 1/EC50 | Compound |
| --- | --- |
| 7.33 | CN(C)CCCCNc1cc(-c2ccc(N3CCCCC3)cc2)nc2ccccc12 |
| 6.71 | Cc1cccc(-c2cc(NCCCn3ccnc3)c3ccccc3n2)c1 |
| 7.94 | Cc1ccc(-c2cc(NCCCN(C)C)c3ccccc3n2)cc1 |
| 7.88 | Cc1cccc(-c2cc(NCCCN(C)C)c3ccccc3n2)c1 |
| 8.11 | CN1CCN(Cc2cccc(-c3cc(NCCC4CCCN4C)c4ccccc4n3)c2)CC1 (stereo unspecified) |
| 7.65 | CCN(CC)CCNc1cc(-c2cccc(C)c2)nc2ccccc12 |
| 8.85 | CN1CCN(Cc2cc(Nc3cc(-c4ccc(N5CCN(C)CC5)cc4)nc4ccccc34)cc(CN3CCN(C)CC3)c2O)CC1 |
| 8.91 | CN(C)CCCCNc1cc(-c2ccc(N3CCN(C)CC3)cc2)nc2ccccc12 |
| 8.84 | Cc1ccc(-c2cc(Nc3cc(CN4CCN(C)CC4)c(O)c(CN4CCN(C)CC4)c3)c3ccccc3n2)cc1 |
| 8.26 | CN1CCN(c2ccc(-c3cc(NCCCCN4CCCC4)c4ccccc4n3)cc2)CC1 |
| 8.62 | CN1CCN(c2ccc(-c3cc(NCCN4CCCC4)c4ccccc4n3)cc2)CC1 |
| 7.86 | CN(C)CCCNc1cc(-c2ccc(F)cc2)nc2ccccc12 |
| 5.16 | OCCCCCNc1cc(-c2ccc(F)cc2)nc2ccccc12 |
| 6.98 | Cc1ccc(-c2cc(NCCCn3ccnc3)c3ccccc3n2)cc1 |
| 8.04 | CN(C)CCCNc1cc(-c2ccc(CN3CCN(C)CC3)cc2)nc2ccccc12 |
| 7.73 | CCN(CC)CCNc1cc(-c2ccc(C)cc2)nc2ccccc12 |
| 7.57 | Cc1ccc(-c2cc(NCCCN3CCOCC3)c3ccccc3n2)cc1 |
| 9.12 | CN(C)CCNc1cc(-c2ccc(N3CCN(C)CC3)cc2)nc2ccccc12 |
| 8.49 | CN1CCN(Cc2ccc(-c3cc(NCCN4CCCC4)c4ccccc4n3)cc2)CC1 |
| 8.84 | CN(C)CCCCCNc1cc(-c2ccc(N3CCN(C)CC3)cc2)nc2ccccc12 |
| 8.76 | CN1CCN(Cc2cc(Nc3cc(-c4ccc(F)cc4)nc4ccccc34)cc(CN3CCN(C)CC3)c2O)CC1 |
| 7.66 | CCN1CCCC1CNc1cc(-c2cccc(C)c2)nc2ccccc12 (stereo unspecified) |
| 7.86 | Cc1ccc(-c2cc(NCCCN3CCN(C)CC3)c3ccccc3n2)cc1 |
| 7.67 | CN1CCN(Cc2cc(Nc3cc(-c4ccc(F)cc4)nc4ccccc34)ccc2O)CC1 |
| 7.76 | CN(C)CCCCNc1cc(-c2ccc(F)cc2)nc2ccccc12 |
